Source: ChEMBL document CHEMBL6078633, “Covalent Inhibitors of S100A4 Block the Formation of a Pro-Metastasis Non-Muscle Myosin 2A Complex” (J Med Chem, 2024)
One block for each molecule: values may come before it. The source made the active and inactive calls. No cut-off for these calls is given here.

Assays:
[1] = Inhibition of S100A4-NMII interaction (unknown origin) by HTRF analysis; design: species or system Homo sapiens
Outline: (§1)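 TR-FRET peptide-displacement assays run in parallel: S100A4 with MPN (NMII-mimicking) peptide, and S100A11 with AnII-mimicking peptide, both with 1 mM calcium. IC50 fitted from percentage inhibition against solvent controls.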

Homo sapiens = species: Homo sapiens; test: Inhibition of S100A11-AN2 interaction (unknown origin) by HTRF analysis
Outline: as §1, with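 “calcium. Duplicate dose-response in two independent experiments; top concentration 100 μM or 48.75 μM depending on series.” for “calcium.”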

HeLa = test: Inhibition of cell migration in human HeLa cells assessed as reduction in wound healing at 8 uM incubated for 36 hrs by incucyte live-cell imager; type: functional, cell-based
Outline: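 HeLa or A549 cells seeded in collagen-coated 96-well plates to near confluency. Monolayer scratched, then medium replaced with medium containing various inhibitor concentrations. Plates imaged every 2 h for 36 h in an Incucyte. Wound area measured with an image-analysis wound healing tool.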

HEK293 [2] = test: Inhibition of C-terminal halo-tagged S100A4 C81S mutant-nanoluc-fused NMII interaction (unknown origin) expressed in HEK293 cells using nano-glo as substrate incubated for 24 hrs by Nano-bret assay relative to control; type: cell-based; settings: Homo sapiens, dose or concentration not given here
Outline: (§2)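 S100A4 wild-type or C81S construct co-expressed with NMII fusion in HEK293 cells, run in parallel. Inhibitors given at a single 30 μM for 24 h with HaloTag 618 ligand in phenol-red-free 4% serum medium. NanoGlo substrate added. Background-corrected 618/460 nm BRET ratio compared with DMSO-treated cells.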

Protein S100-A4 = Protein S100-A4 (Homo sapiens, UniProt P26447); test: Inhibition of S100A4 (unknown origin) in presence of GSH by HTRF analysis
HEK293 [3] = test: Inhibition of C-terminal halo-tagged S100A4 C81S mutant-nanoluc-fused NMII interaction (unknown origin) expressed in HEK293 cells using nano-glo as substrate incubated for 24 hrs by Nano-bret assay; type: cell-based; settings: Homo sapiens; outline: as §2
HEK293 [4] = test: Inhibition of wild type C-terminal halo-tagged S100A4-nanoluc-fused NMII interaction (unknown origin) expressed in HEK293 cells using nano-glo as substrate incubated for 24 hrs by Nano-bret assay; type: cell-based; settings: Homo sapiens
[5] = Aqueous solubility of compound in PBS buffer at pH 7.4; type: physicochemical
Outline: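 Aqueous solubility measured in PBS pH 7.4 by an outside contract laboratory.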

[6] = Permeability of compound in MDCK-MDR1 cells; type: ADME, cell-based, Canis lupus familiaris; settings: dog
Outline: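 Permeability and P-gp efflux measured by transit across MDCK-MDR1 cell monolayers by an outside contract laboratory.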

Protein S100-A4, sequence (P26447 whole entry, the tested form may be a part): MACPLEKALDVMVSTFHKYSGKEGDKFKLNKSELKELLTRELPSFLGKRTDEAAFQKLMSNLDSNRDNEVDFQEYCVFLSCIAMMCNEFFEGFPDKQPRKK

IC50 [1]: < 1000 nM
inhibition (Homo sapiens): inactive
SMILES: O=C1Nc2ccccc2C1NC(=O)[C@H]1C[C@H](c2ccccc2)CN1C(=O)CCl (some centres not stated)

IC50 [1]: < 1000 nM
inhibition (Homo sapiens): inactive
SMILES: CN1CCCC(NC(=O)[C@H]2C[C@H](c3ccccc3)CN2C(=O)CCl)C1=O (some centres not stated)

IC50 [1]: 2900 nM
IC50 (Protein S100-A4): 4620 nM
SMILES: O=C(Nc1cccc(Cl)c1)[C@H]1C[C@H](c2ccccc2)CN1C(=O)CCl
inhibition (HeLa): Active
inhibition (HEK293 [2]): < 60%
inhibition (HEK293 [3]): Active
inhibition (HEK293 [4]): Active

IC50 (Protein S100-A4): > 20000 nM
SMILES: Cc1ccc(S(=O)(=O)/C=C/C#N)cc1

IC50 [1]: < 1000 nM
inhibition (Homo sapiens): inactive
SMILES: N#CCc1ccc(NC(=O)[C@H]2C[C@H](c3ccccc3)CN2C(=O)CCl)cc1

IC50 [1]: < 1000 nM
inhibition (Homo sapiens): inactive
SMILES: COc1cccc(N2CC(NC(=O)[C@H]3C[C@H](c4ccccc4)CN3C(=O)CCl)CC2=O)c1 (some centres not stated)

inhibition (Homo sapiens): inactive
solubility [5]: soluble
permeability [6]: Permeable
SMILES: O=C(NC1CCCc2ccccc21)[C@H]1C[C@H](c2ccccc2)CN1C(=O)CCl (some centres not stated)
inhibition (HeLa): Active
inhibition (HEK293 [2]): < 60%
inhibition (HEK293 [3]): Active
inhibition (HEK293 [4]): Active
